Measured values taken from ChEMBL document CHEMBL4715737, “New 1,3-thiazole derivatives and their biological and ultrastructural effects on Trypanosoma cruzi” (Eur J Med Chem, 2016).
The source made the active and inactive calls. The calls are words filed in the database; no cut-off is given here.

Legend:
[1] = target: Cruzipain (Trypanosoma cruzi) (UniProt P25779); experiment: Inhibition of recombinant Trypanosoma cruzi cruzain at 300 uM using Z-FR-AMC as substrate and measured at 12 sec interval for 5 mins by fluorimetric analysis relative to control
In short: (§1)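 Cruzain (1 nM) in 0.1 M sodium acetate pH 5.5, 0.01% Triton X-100, 1 mM β-mercaptoethanol, substrate Z-FR-AMC, no pre-incubation. Fluorescence read at 25 °C every 12 s for 5 min; rates from initial velocities versus DMSO control. Screened at 300, 200 or 100 (solubility-limited). Where inhibition exceeded 80%, IC50 came from seven concentrations by four-parameter variable-slope regression. At least two independent experiments, each in triplicate.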

Trypanosoma cruzi [2] = experiment: Antiparasitic activity against Trypanosoma cruzi Y strain trypomastigotes assessed as reduction in parasite viability after 24 hrs by Neubauer chamber counting method; type: functional, organism-based
In short: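 Y strain trypomastigotes collected from Vero cell supernatant, plated at 4 × 10^5 per well, treated in triplicate for 24 h at 37 °C, 5% CO2; benznidazole positive control. Motile (viable) parasites counted in Neubauer chamber, untreated wells = 100%. IC50 by nonlinear regression from at least seven concentrations.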

[3] = Cytotoxicity against BALB/c mouse splenocyte incubated for 24 hrs by [3H]-thymidine incorporation based counter beta irradiation method; type: cell-based; details: splenocytes
In short: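 BALB/c splenocytes, 5 × 10^6 cells/well in RPMI-1640 + 10% inactivated FBS. Compounds from 10 mg/mL DMSO stock, serially diluted to […] (units as printed), in triplicate. Saponin 0.1 mg/mL positive control; medium + DMSO negative (=100%). 3H-thymidine 1.0 added, 24 h at 37 °C, 5% CO2, beta counting; highest concentration giving >90% incorporation taken as non-toxic.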

[4] = Selectivity index, ratio of >90% maximum non-toxic concentration for BALB/c mouse splenocyte to IC50 for Trypanosoma cruzi Y strain trypomastigotes; type: toxicity; details: splenocytes, read-out: Selectivity Index
In short: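 SI computed as highest non-toxic splenocyte concentration (>90% 3H-thymidine incorporation, 24 h) divided by trypomastigote IC50 (24 h, Neubauer motility count).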

[5] = target: Cruzipain (Trypanosoma cruzi) (UniProt P25779); experiment: Inhibition of recombinant Trypanosoma cruzi cruzain at 200 uM using Z-FR-AMC as substrate and measured at 12 sec interval for 5 mins by fluorimetric analysis relative to control; in short: as §1
Cruzipain = Cruzipain (Trypanosoma cruzi, UniProt P25779); experiment: Inhibition of recombinant Trypanosoma cruzi cruzain using Z-FR-AMC as substrate and measured at 12 sec interval for 5 mins by fluorimetric analysis
In short: as §1, with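 “(solubility-limited).” for “(solubility-limited). Where inhibition exceeded 80%, IC50 came from seven concentrations by four-parameter variable-slope regression.”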

Trypanosoma cruzi [6] = experiment: Induction of morphological changes in Trypanosoma cruzi trypomastigotes assessed as contortion of parasite body with presence of blebs in flagellum and parasite body at 3.4 uM after 24 hrs by SEM analysis; type: functional, organism-based
In short: (§2)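 Trypomastigotes cultured 24 h in RPMI 1640 pH 7.5 with 20 mM HEPES, 10% FBS, penicillin/streptomycin plus compound at 3.4 and 6.8. Parasites washed in PBS and fixed in 2.5% glutaraldehyde/4% formaldehyde in 0.1 M cacodylate pH 6.8, then postfixed in 2% OsO4. SEM samples were ethanol-dehydrated, critical-point dried and gold-coated. TEM samples were acetone-dehydrated, epon-embedded and stained with uranyl acetate/lead citrate. Untreated controls were included.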

Trypanosoma cruzi [7] = experiment: Induction of morphological changes in Trypanosoma cruzi trypomastigotes assessed as contortion of parasite body and alteration in morphology and size of flagellum at 6.8 uM after 24 hrs by SEM analysis; type: functional, organism-based; in short: as §2
Trypanosoma cruzi [8] = experiment: Induction of morphological changes in Trypanosoma cruzi trypomastigotes assessed as cytoplasmic vacuolization at 6.8 uM after 24 hrs by TEM analysis; type: functional, organism-based; in short: as §2
Trypanosoma cruzi [9] = experiment: Induction of morphological changes in Trypanosoma cruzi trypomastigotes assessed as formation of membrane blebs at 3.4 to 6.8 uM after 24 hrs by TEM analysis; type: functional, organism-based; details: dose 3.4-6.8 µM; in short: as §2
Trypanosoma cruzi [10] = experiment: Induction of morphological changes in Trypanosoma cruzi trypomastigotes assessed as alteration in reservosomes at 3.4 to 6.8 uM after 24 hrs by TEM analysis; type: functional, organism-based; details: dose 3.4-6.8 µM; in short: as §2
Trypanosoma cruzi [11] = experiment: Induction of morphological changes in Trypanosoma cruzi trypomastigotes assessed as mitochondrial swelling at 3.4 to 6.8 uM after 24 hrs by TEM analysis; type: functional, organism-based; details: dose 3.4-6.8 µM; in short: as §2
Trypanosoma cruzi [12] = experiment: Induction of morphological changes in Trypanosoma cruzi trypomastigotes assessed as abnormal chromatin condensation at 3.4 to 6.8 uM after 24 hrs by TEM analysis; type: functional, organism-based; details: dose 3.4-6.8 µM; in short: as §2
Trypanosoma cruzi [13] = experiment: Induction of cytoplasmic vacuolization, irreversible lesions and changes in parasitic morphology in Trypanosoma cruzi trypomastigotes after 24 hrs by TEM analysis; type: functional; details: dose 3.4-6.8 µM; in short: as §2
Trypanosoma cruzi [14] = experiment: Induction of morphological changes in Trypanosoma cruzi trypomastigotes assessed as membrane projections at 3.4 uM after 24 hrs by TEM analysis; type: functional, organism-based; in short: as §2

Cruzipain (Trypanosoma cruzi), sequence (P25779 123-467 limits assumed): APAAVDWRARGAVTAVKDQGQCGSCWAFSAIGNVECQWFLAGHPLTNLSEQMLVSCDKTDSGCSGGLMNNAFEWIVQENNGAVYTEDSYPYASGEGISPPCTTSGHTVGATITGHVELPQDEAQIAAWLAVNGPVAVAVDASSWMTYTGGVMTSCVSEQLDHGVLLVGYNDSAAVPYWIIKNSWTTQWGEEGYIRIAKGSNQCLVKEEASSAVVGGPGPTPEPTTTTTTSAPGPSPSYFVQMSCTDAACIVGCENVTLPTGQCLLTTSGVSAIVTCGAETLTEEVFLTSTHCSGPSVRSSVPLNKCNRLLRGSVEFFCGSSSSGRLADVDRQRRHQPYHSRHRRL
Cruzipain, sequence (P25779 whole entry): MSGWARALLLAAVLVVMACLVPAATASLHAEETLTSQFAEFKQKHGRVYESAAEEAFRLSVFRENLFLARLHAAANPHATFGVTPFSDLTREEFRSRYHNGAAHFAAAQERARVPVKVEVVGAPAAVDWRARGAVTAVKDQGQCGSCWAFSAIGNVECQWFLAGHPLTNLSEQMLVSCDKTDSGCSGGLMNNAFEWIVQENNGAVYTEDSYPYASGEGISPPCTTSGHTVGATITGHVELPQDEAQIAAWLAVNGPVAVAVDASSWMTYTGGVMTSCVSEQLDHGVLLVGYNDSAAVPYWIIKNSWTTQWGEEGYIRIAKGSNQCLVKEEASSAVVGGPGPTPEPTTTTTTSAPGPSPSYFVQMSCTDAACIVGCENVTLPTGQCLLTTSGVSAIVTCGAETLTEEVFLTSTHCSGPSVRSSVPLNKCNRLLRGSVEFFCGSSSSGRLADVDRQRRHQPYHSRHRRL

SMILES | inhibition [1] [%] | IC50 (Trypanosoma cruzi [2]) [µM] | IC50 (Cruzipain) [µM] | MNTC at 24 h [3] [µM] | selectivity ratio [4] | other results
CC/C(=N\Nc1nc(-c2ccc(F)cc2)cs1)c1cccc(Br)c1 | 95.8 | 146 | 16.5 | 124 | 0.8 | –
CC/C(=N\Nc1nc(-c2ccc(Cl)cc2Cl)cs1)c1cccc(Br)c1 | 99.7 | 59.2 | 15.1 | 54.9 | 0.9 | –
CC/C(=N\Nc1nc(-c2ccc(Cl)cc2)cs1)c1cccc(Br)c1 | 90.4 | 140 | 32.7 | 119 | 0.8 | –
O=C(Cn1ccnc1[N+](=O)[O-])NCc1ccccc1 [BENZNIDAZOLE] | – | – | – | – | 15.4 | –
CC/C(=N\Nc1nc(-c2ccccc2)cs1)c1cccc(Br)c1 | 80.7 | 5.51 | 44.6 | 64.7 | 11.7 | –
CC/C(=N\Nc1nc(-c2ccc(OC)cc2)cs1)c1cccc(Br)c1 | 72 | 3.84 | – | 120 | 31.3 | Activity (Trypanosoma cruzi [6]): Active; Activity (Trypanosoma cruzi [7]): Active; Activity (Trypanosoma cruzi [8]): Active; Activity (Trypanosoma cruzi [9]): Active; Activity (Trypanosoma cruzi [10]): Active; Activity (Trypanosoma cruzi [11]): Active; Activity (Trypanosoma cruzi [12]): Active; Activity (Trypanosoma cruzi [13]): Dose-dependent effect; Activity (Trypanosoma cruzi [14]): Active
CC/C(=N\N=c1/scc(-c2ccccc2)n1-c1ccccc1)c1cccc(Br)c1 | – | 53.1 | – | 50.8 | 0.9 | –
CC/C(=N\Nc1nc(-c2cccc([N+](=O)[O-])c2)cs1)c1cccc(Br)c1 | 85.3 | 15.1 | 14.6 | 23.2 | 1.5 | –
CC/C(=N\Nc1nc(-c2ccc(-c3ccccc3)cc2)cs1)c1cccc(Br)c1 | 18.1 | 3.35 | – | > 216 | > 64.5 | –

Continued by falling IC50 (Trypanosoma cruzi [2]), values first:

inhibition [1] [%] | IC50 (Trypanosoma cruzi [2]) [µM] | IC50 (Cruzipain) [µM] | SMILES | MNTC at 24 h [3] [µM] | selectivity ratio [4] | other results
86.8 | 130 | 11.3 | CC/C(=N\Nc1nc(-c2ccc(Cl)c(Cl)c2)cs1)c1cccc(Br)c1 | 54.9 | 0.4 | –
– | 76.6 | – | CC/C(=N\N=c1/scc(-c2ccc(OC)cc2)n1C)c1cccc(Br)c1 | 58.1 | 0.7 | inhibition [5]: 33.1%
68.9 | 60 | – | CC/C(=N\Nc1nc(-c2ccc([N+](=O)[O-])cc2)cs1)c1cccc(Br)c1 | > 232 | > 3.9 | –
88.2 | 51 | 9.5 | CC/C(=N\Nc1nc(-c2ccc3ccccc3c2)cs1)c1cccc(Br)c1 | > 229 | > 4.5 | –
– | 36.3 | – | CC/C(=N\N=C(/S)NC)c1cccc(Br)c1 | 33.3 | 0.9 | inhibition [5]: 11.7%
97.7 | 16.6 | 19.2 | CC/C(=N\Nc1nc(-c2ccc(C)cc2)cs1)c1cccc(Br)c1 | 125 | 7.5 | –
– | 13.3 | – | CC/C(=N\N=C(/S)Nc1ccccc1)c1cccc(Br)c1 | 138 | 10.4 | inhibition [5]: 49.5%
100 | 5.8 | 3.8 | CC/C(=N\Nc1nc(-c2ccc(Br)cc2)c(C)s1)c1cccc(Br)c1 | 20.9 | 3.6 | –
99.5 | 4.79 | 0.51 | CC/C(=N\Nc1nc(-c2ccccc2)c(C)s1)c1cccc(Br)c1 | 12.5 | 2.6 | –
– | 2.41 | – | CC/C(=N\NC(N)=S)c1cccc(Br)c1 | 34.9 | – | –
